Source: ChEMBL document CHEMBL2176909, “Kaurenoic acid from Sphagneticola trilobata Inhibits Inflammatory Pain: effect on cytokine production and activation of the NO-cyclic GMP-protein kinase G-ATP-sensitive potassium channel signaling pathway” (J Nat Prod, 2012)
The source made the active and inactive calls.

Key:
Mus musculus [1] = assay: Antinociceptive activity against formalin-induced pain in Swiss mouse assessed as inhibition of paw licking at 10 mg/kg, po administered 30 mins prior to formalin challenge; assay type: functional, organism-based; set-up: dose 10 mg/kg
Procedure, shortened: (§1)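 Swiss mice dosed 10 mg/kg po 30 min before intraplantar formalin (25 μL of 1.5% in saline). Flinches and licking time counted over 0–30 min in 5-min bins and reported as 0–15 and 15–30 min phases. n = 6.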

Mus musculus [2] = assay: Antihyperalgesic activity in carrageenan-induced mechanical hyperalgesia Swiss mouse model assessed as paw withdrawal latency at 10 mg/kg, po administered 30 mins prior to challenge measured after 1 to 5 hrs post challenge by electronic pressure-meter test in presence of PKG inhibitor KT5823; assay type: functional, organism-based; set-up: dose 10 mg/kg
Procedure, shortened: (§2)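 Pretreatment ip: ODQ 0.3 mg/kg in 2% DMSO/saline at 30 min, KT5823 0.5 μg/mouse in 2% DMSO/saline at 5 min, or glybenclamide 0.3 mg/kg in 5% Tween 80/saline at 45 min. Each is followed by 10 mg/kg po, then intraplantar carrageenin (100 μg/paw) 30 min later. Pressure-meter Δ threshold (g) at 1, 3 and 5 h. n = 5.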

Mus musculus [3] = assay: Antihyperalgesic activity in carrageenan-induced mechanical hyperalgesia Swiss mouse model assessed as paw withdrawal latency at 10 mg/kg, po administered 30 mins prior to challenge measured after 1 to 5 hrs post challenge by electronic pressure-meter test; assay type: functional, organism-based; set-up: dose 10 mg/kg
Procedure, shortened: (§3)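 Male Swiss mice dosed po (1–10 mg/kg, 2% DMSO in saline) 30 min before intraplantar carrageenin (100 μg/paw). Control indomethacin 5 mg/kg ip given 40 min before. Electronic pressure-meter readings at 1, 3 and 5 h, mean of three. Δ withdrawal threshold (g) is the post-stimulus reading minus zero-time. n = 5.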

Mus musculus [4] = assay: Antihyperalgesic activity in carrageenan-induced mechanical hyperalgesia Swiss mouse model assessed as paw withdrawal latency at 10 mg/kg, po administered 30 mins prior to challenge measured after 1 to 5 hrs post challenge by electronic pressure-meter test in presence of 10 mg/kg L-NAME; assay type: functional, organism-based
Procedure, shortened: (§4)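 Swiss mice given L-NAME (10–90 mg/kg ip) 60 min before 10 mg/kg po. Intraplantar carrageenin (100 μg/paw) 30 min later. Mechanical threshold by electronic pressure-meter at 5 h, reported as Δ withdrawal threshold (g). n = 5.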

Mus musculus [5] = assay: Antiinflammatory activity in complete Freund's adjuvant-induced Swiss mouse pain model assessed as inhibition of paw flinching at 10 mg/kg, po administered 30 mins prior to challenge; assay type: functional, organism-based; set-up: dose 10 mg/kg
Procedure, shortened: (§5)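 10 mg/kg po (or vehicle) given 30 min before intraplantar CFA (10 μL/paw) in Swiss mice. Paw flinches and licking time counted over 30 min as cumulative totals. n = 6.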

Mus musculus [6] = assay: Antiinflammatory activity in Swiss mouse model assessed as inhibition of carrageenan-induced IL-1beta production in cutaneous plantar tissue at 10 mg/kg, po administered 30 mins prior to challenge measured 3 hrs post challenge by ELISA; assay type: functional, organism-based; set-up: dose 10 mg/kg
Procedure, shortened: (§6)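 Swiss mice given 10 mg/kg po 30 min before intraplantar carrageenin (100 μg/paw). At 3 h, plantar skin is removed under terminal anesthesia and homogenized in buffer with protease inhibitors. IL-1β and TNF-α measured by ELISA, as pg/paw. Saline-injected paws serve as controls. n = 5.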

Mus musculus [7] = assay: Antihyperalgesic activity in carrageenan-induced mechanical hyperalgesia Swiss mouse model assessed as paw withdrawal latency at 10 mg/kg, po administered 30 mins prior to challenge measured after 1 to 5 hrs post challenge by electronic pressure-meter test in presence of 90 mg/kg L-NAME; assay type: functional, organism-based; procedure, shortened: as §4
Mus musculus [8] = assay: Antihyperalgesic activity in carrageenan-induced mechanical hyperalgesia Swiss mouse model assessed as paw withdrawal latency at 10 mg/kg, po administered 30 mins prior to challenge measured after 1 to 5 hrs post challenge by electronic pressure-meter test in presence of 30 mg/kg L-NAME; assay type: functional, organism-based; procedure, shortened: as §4
Mus musculus [9] = assay: Antinociceptive activity in Swiss mouse assessed as inhibition of acetic acid-induced writhing at 3 to 30 mg/kg, ip administered 30 mins prior to acetic acid challenge; assay type: functional, organism-based
Procedure, shortened: (§7)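 Mice dosed ip or po (3–30 mg/kg, 2% DMSO in saline) 30 min before ip acetic acid (0.8% v/v, 10 mL/kg). Indomethacin 5 mg/kg ip given 40 min before. Cumulative writhing score over 20 min. n = 6.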

Mus musculus [10] = assay: Antihyperalgesic activity in carrageenan-induced mechanical hyperalgesia Swiss mouse model assessed as paw withdrawal latency at 10 mg/kg, po administered 30 mins prior to challenge measured after 1 to 5 hrs post challenge by electronic pressure-meter test in presence of soluble […] inhibitor ODQ; assay type: functional, organism-based; set-up: dose 10 mg/kg; procedure, shortened: as §2
Mus musculus [11] = assay: Antinociceptive activity against formalin-induced pain in Swiss mouse assessed as inhibition of paw flinching at 10 mg/kg, po administered 30 mins prior to formalin challenge; assay type: functional, organism-based; set-up: dose 10 mg/kg; procedure, shortened: as §1
Mus musculus [12] = assay: Hepatotoxicity in Swiss mouse assessed as change in plasma AST level at 10 mg/kg, po for 7 days measured over 7 days relative to vehicle-treated control; assay type: toxicity, organism-based; set-up: dose 10 mg/kg, route oral; conditions: in vivo, 168 h
Procedure, shortened: (§8)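 Mice dosed po daily for 7 days: vehicle (2% DMSO/saline or Tris/HCl pH 8.0), 10 mg/kg, or indomethacin 2.5 mg/kg. Heparinized blood is drawn under terminal anesthesia, and plasma AST and ALT are measured with a diagnostic kit. n = 8.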

Mus musculus [13] = assay: Toxicity in Swiss mouse assessed as sedative effect at 10 mg/kg, po after 1.5 to 5.5 hrs by roto-rod test; assay type: organism-based; set-up: dose 10 mg/kg, route oral; conditions: in vivo
Procedure, shortened: (§9)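 Rota-rod turning at 22 rpm. Mice are pre-selected 24 h earlier by staying on for two 120 s periods. Dosing is vehicle (20% Tween 80/saline) or 10 mg/kg po, with testing at 1.5, 3.5 and 5.5 h and a 120 s cutoff. n = 6.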

Mus musculus [14] = assay: Antinociceptive activity in Swiss mouse assessed as inhibition of PBQ-induced writhing at 10 mg/kg, po administered 30 mins prior to PBQ challenge; assay type: functional, organism-based; set-up: dose 10 mg/kg
Procedure, shortened: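 Swiss mice dosed po (10 mg/kg) 30 min before ip PBQ (1890 μg/kg in 2% DMSO/saline). Indomethacin 5 mg/kg ip given 40 min before. Cumulative writhing score over 20 min. n = 6.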

Mus musculus [15] = assay: Antiinflammatory activity in Swiss mouse model assessed as inhibition of carrageenan-induced TNFalpha production in cutaneous plantar tissue at 10 mg/kg, po administered 30 mins prior to challenge measured 3 hrs post challenge by ELISA; assay type: functional, organism-based; set-up: dose 10 mg/kg; procedure, shortened: as §6
Mus musculus [16] = assay: Antihyperalgesic activity in carrageenan-induced mechanical hyperalgesia Swiss mouse model assessed as paw withdrawal latency at 3 mg/kg, po administered 30 mins prior to challenge measured after 1 to 3 hrs post stimulus by electronic pressure-meter test; assay type: functional, organism-based; set-up: dose 3 mg/kg; procedure, shortened: as §3
Mus musculus [17] = assay: Antihyperalgesic activity in carrageenan-induced mechanical hyperalgesia Swiss mouse model assessed as paw withdrawal latency at 10 mg/kg, po administered 30 mins prior to challenge measured after 1 to 5 hrs post challenge by electronic pressure-meter test in presence of glibenclamide; assay type: functional, organism-based; set-up: dose 10 mg/kg; procedure, shortened: as §2
Mus musculus [18] = assay: Antihyperalgesic activity in carrageenan-induced mechanical hyperalgesia Swiss mouse model assessed as paw withdrawal latency at 1 mg/kg, po administered 30 mins prior to challenge by electronic pressure-meter test; assay type: functional, organism-based; set-up: dose 1 mg/kg; procedure, shortened: as §3
Mus musculus [19] = assay: Toxicity in Swiss mouse assessed as effect on muscle-relaxing effect at 10 mg/kg, po after 1.5 to 5.5 hrs by roto-rod test; assay type: organism-based; set-up: dose 10 mg/kg, route oral; conditions: in vivo; procedure, shortened: as §9
Mus musculus [20] = assay: Hepatotoxicity in Swiss mouse assessed as change in plasma ALT level at 10 mg/kg, po for 7 days measured over 7 days relative to vehicle-treated control; assay type: toxicity, organism-based; set-up: dose 10 mg/kg, route oral; conditions: in vivo, 168 h; procedure, shortened: as §8
Mus musculus [21] = assay: Antihyperalgesic activity in complete Freund's adjuvant-induced Swiss mouse pain model assessed as paw withdrawal latency at 10 mg/kg, po starting 1 hr post challenge for 7 days measured on day 1 post challenge by electronic pressure-meter test; assay type: functional, organism-based; set-up: dose 10 mg/kg
Procedure, shortened: (§10)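 Male Swiss mice injected intraplantar with CFA (10 μL/paw). Dosing is daily from 1 h after CFA for 7 days, either 10 mg/kg po or indomethacin 5 mg/kg ip. Electronic pressure-meter Δ withdrawal threshold (g) measured every 24 h. n = 6.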

Mus musculus [22] = assay: Antihyperalgesic activity in PGE2-induced mechanical hyperalgesia Swiss mouse model assessed as paw withdrawal latency at 10 mg/kg, po administered 30 mins prior to challenge measured at 3 hrs post compound treatment by electronic pressure-meter test; assay type: functional, organism-based; set-up: dose 10 mg/kg
Procedure, shortened: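 Male Swiss mice given 10 mg/kg po (vehicle 2% DMSO in saline) 30 min before intraplantar PGE2 (100 ng/paw). Electronic pressure-meter test 3 h after stimulus, each value the mean of three readings. Result is Δ withdrawal threshold (g), zero-time mean subtracted. n = 5.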

Mus musculus [23] = assay: Antinociceptive activity in po dosed Swiss mouse assessed as inhibition of acetic acid-induced writhing administered 30 mins prior to acetic acid challenge; assay type: functional, organism-based; procedure, shortened: as §7
Mus musculus [24] = assay: Antihyperalgesic activity in carrageenan-induced mechanical hyperalgesia Swiss mouse model assessed as paw withdrawal latency at 10 mg/kg, po administered 30 mins prior to challenge measured after 1 to 5 hrs post stimulus by electronic pressure-meter test; assay type: functional, organism-based; set-up: dose 10 mg/kg; procedure, shortened: as §3
Mus musculus [25] = assay: Antihyperalgesic activity against thermal hyperalgesia in Swiss mouse assessed as increase in thermal nociceptive threshold at 10 mg/kg, po after 1.5 to 5.5 hrs by hot plate test; assay type: functional, organism-based; set-up: dose 10 mg/kg
Procedure, shortened: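 Male Swiss mice (25–30 g), 10 mg/kg po. Hot plate at 55 °C inside a glass cylinder. Two baseline latencies taken ≥10 min apart, then latency read at 1.5, 3.5 and 5.5 h after dosing. Endpoint is jumping or paw licking, with a 30 s cutoff.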

Mus musculus [26] = assay: Antihyperalgesic activity in complete Freund's adjuvant-induced Swiss mouse pain model assessed as paw withdrawal latency at 10 mg/kg, po starting 1 hr post challenge for 7 days measured after 2 to 7 days by electronic pressure-meter test; assay type: functional, organism-based; set-up: dose 10 mg/kg; procedure, shortened: as §10
Mus musculus [27] = assay: Gastrointestinal toxicity in Swiss mouse assessed as increase in stomach MPO activity at 10 mg/kg, po for 7 days measured over 7 days relative to vehicle-treated control; assay type: organism-based; set-up: dose 10 mg/kg, route oral; conditions: in vivo, 168 h
Procedure, shortened: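 Mice dosed po daily for 7 days: vehicle (2% DMSO/saline or Tris/HCl pH 8.0), 10 mg/kg, or indomethacin 2.5 mg/kg. Stomach is homogenized in 50 mM phosphate buffer pH 6.0 with 0.5% HTAB. Supernatant is reacted with o-dianisidine/H2O2 and read at 450 nm. Results expressed as neutrophils ×10^4/mg tissue from a neutrophil standard curve. n = 8.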

Mus musculus [28] = assay: Antihyperalgesic activity in po dosed carrageenan-induced mechanical hyperalgesia Swiss mouse model assessed as paw withdrawal latency administered 30 mins prior to challenge by electronic pressure-meter test; assay type: functional, organism-based; procedure, shortened: as §3
Mus musculus [29] = assay: Antiinflammatory activity in complete Freund's adjuvant-induced Swiss mouse pain model assessed as inhibition of paw licking at 10 mg/kg, po administered 30 mins prior to challenge; assay type: functional, organism-based; set-up: dose 10 mg/kg; procedure, shortened: as §5

C=C1C[C@@]23CC[C@H]4[C@@](C)(CCC[C@@]4(C)C(=O)O)[C@@H]2CC[C@@H]1C3 [KAURENOIC ACID]
inhibition (Mus musculus [1]): Active | Activity (Mus musculus [2]): inactive | Activity (Mus musculus [3]): Active | Activity (Mus musculus [4]): Active | inhibition (Mus musculus [5]): Active | inhibition (Mus musculus [6]): Active | Activity (Mus musculus [7]): inactive | Activity (Mus musculus [8]): inactive | inhibition (Mus musculus [9]): Active | Activity (Mus musculus [10]): inactive | inhibition (Mus musculus [11]): Active | Activity (Mus musculus [12]): Non-toxic | Activity (Mus musculus [13]): Non-toxic | inhibition (Mus musculus [14]): Active | inhibition (Mus musculus [15]): Active | Activity (Mus musculus [16]): Active | Activity (Mus musculus [17]): inactive | Activity (Mus musculus [18]): inactive | Activity (Mus musculus [19]): Non-toxic | Activity (Mus musculus [20]): Non-toxic | Activity (Mus musculus [21]): inactive | Activity (Mus musculus [22]): Active | inhibition (Mus musculus [23]): Dose-dependent effect | Activity (Mus musculus [24]): Active | Activity (Mus musculus [25]): inactive | Activity (Mus musculus [26]): Active | Activity (Mus musculus [27]): Non-toxic | Activity (Mus musculus [28]): Dose-dependent effect | inhibition (Mus musculus [29]): Active
